Experimental data: ChEMBL document CHEMBL1121384, “Synthesis and psychoanaleptic properties of new compounds structurally related to diphenhydramine” (J Med Chem, 1980)
Where a name gives a salt, the structure may show the parent alone.

Experiments:
[1] = test system: Mus musculus; assay: Increase of exploratory behavior of mice by administering compound perorally; format: functional
How it was run: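 Male Swiss mice (18-20 g) were dosed orally in 0.5% carboxymethylcellulose and placed singly in photobeam boxes with two crossed beams. Beam breaks were counted over the first 5 min. ED50 is the dose raising counts by 50% over vehicle controls, fitted by least squares from four groups of 10 mice on doses spaced by ratio 2.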

[2] = test system: Mus musculus; assay: Toxicity administered perorally was measured in mice; format: organism-based; settings: in vivo, po
How it was run: (§1)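 Male Swiss mice (18-20 g) were given compound orally in 0.5% carboxymethylcellulose, in groups of four at 200, 400, 800 and 1600 mg/kg. LD50 was taken from mortality; vehicle controls were included.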

[3] = Ratio of LD50/ED50; format: ADME
[4] = test system: Canis familiaris; assay: Sympathomimetic action was evaluated from the increase of the femoral arterial blood pressure and of the cardiac uM/kg changes were <10%; format: functional, Canis lupus familiaris
How it was run: (§2)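 Mongrel dogs of both sexes were given compound intravenously in 0.5% carboxymethylcellulose. Hypertension and tachycardia were recorded. Values are doses in μmol/kg.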

[5] = species: Cavia porcellus; assay: In vitro antihistaminic activity was determined by histamine induced contraction of guinea pig ileum; format: functional; settings: for Kb: Cavia porcellus, Ileum, read-out: pA2 (converted)
How it was run: (§3)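 Terminal ileum strips from guinea pigs (250-300 g) killed by a blow to the neck were hung in Tyrode solution at 32 °C, gassed with 95% O2/5% CO2.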

[6] = Group toxicity is the ratio of the LD50 values of isolated mice to that of grouped mice; format: organism-based; settings: mouse, in vivo; read-out: Group toxicity
How it was run: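 Male Swiss mice (18-20 g) were dosed orally in 0.5% carboxymethylcellulose. Groups of 10 were then either crowded in small boxes (8.5 × 18 × 8.5 cm, four air holes) or kept isolated under usual housing, and mortality was read at 6 h. Ratio = LD50 isolated / LD50 grouped, from six doses spaced by ratio 2, computed by Kärber's method.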

[7] = species: Cavia porcellus; assay: In vitro anticholinergic activity was determined by acetylcholine induced contraction of guinea pig ileum; format: functional; settings: read-out: pA2 (converted); how it was run: as §3
[8] = test system: Mus musculus; assay: Narcosis antagonism was measured as the dose required to lower by 50% the duration of narcosis in mice after peroral administration; format: functional; settings: po
[9] = species: Rattus norvegicus; assay: Anorexic activity was measured as the dose required to lower by 50% the consumption of control group in rat; No activity at this dose; format: functional
How it was run: (§4)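 Male Wistar rats (100-120 g) given chocolate milk to drink for 6 h once a week over 6 weeks. In the last 4 weeks, compounds in 0.5% aqueous carboxymethylcellulose were given orally before each session in a Latin square design. ED50 is the dose cutting consumption by 50% vs vehicle controls, fitted by least squares from three groups (24 rats) on doses spaced by ratio 2.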

[10] = test system: Canis familiaris; assay: Sympathomimetic action was evaluated from the increase of the femoral arterial blood pressure and of the cardiac uM/kg changes were < 10%; format: functional, Canis lupus familiaris; how it was run: as §2
[11] = test system: Mus musculus; assay: Toxicity was measured as Lethal Dose 50 by administering to mice perorally; format: organism-based; settings: in vivo, po; how it was run: as §1
[12] = test system: Canis familiaris; assay: Sympathomimetic action was evaluated from the increase of the femoral arterial blood pressure after intravenous injection in dog; format: functional, Canis lupus familiaris; how it was run: as §2
[13] = species: Rattus norvegicus; assay: Anorexic activity was measured as the dose required to lower by 50% the consumption of control group in rat; format: functional; how it was run: as §4
[14] = test system: Canis familiaris; assay: Sympathomimetic action was evaluated from the increase of the cardiac rhythm after intravenous injection in dog; format: functional, Canis lupus familiaris; how it was run: as §2

Row | Compound | ED50 [1] | LD50 [2] | selectivity ratio [3] | also measured
1 | O=C(O)/C=C\C(=O)O.O=C(O)/C=C\C(=O)O.O=C(O)CCN1CCN(CCOC2c3ccccc3-c3ccccc32)CC1 | 0.23 mmol/kg | 2.3 mmol/kg | 10 | 
2 | COc1ccccc1C(OCCN1CCN(CCC(=O)O)CC1)c1ccccc1.O=C(O)/C=C\C(=O)O.O=C(O)/C=C\C(=O)O (configuration not stated) | 0.5 mmol/kg | 2.2 mmol/kg |  | 
3 | O=C(O)/C=C\C(=O)O.O=C(O)/C=C\C(=O)O.O=C(O)CCN1CCN(CCOC(c2ccccc2)c2cccc(C(F)(F)F)c2)CC1 (configuration not stated) | 0.3 mmol/kg | 1.8 mmol/kg | 6 | 
4 | O=C([O-])CCN1CCN(CCOC(c2ccccc2)c2ccccc2)CC1.[Na+] | 0.21 mmol/kg | 3.6 mmol/kg | 17 | Activity [4]: 0; Kb [5]: 0.759 µM; selectivity ratio [6]: 0.6; Kb [7]: 115 µM; ED50 [8]: > 500 µmol/kg
5 | O=C(O)/C=C\C(=O)O.O=C(O)/C=C\C(=O)O.O=C(O)CCCN1CCN(CCOC(c2ccccc2)c2ccc(F)cc2)CC1 (configuration not stated) | 0.06 mmol/kg | 1.9 mmol/kg | 34 | 
6 | Cl.O=C(O)CCCN1CCN(CCOC(c2ccccc2)c2ccccc2)CC1 | 0.17 mmol/kg | 3.4 mmol/kg |  | 
7 | COc1cc(C(OCCN2CCN(CCC(=O)O)CC2)c2ccccc2)cc(OC)c1OC.O=C(O)/C=C\C(=O)O.O=C(O)/C=C\C(=O)O (configuration not stated) | 0.5 mmol/kg | 2.3 mmol/kg |  | 
8 | Cc1ccc(C(OCCN2CCN(CCC(=O)O)CC2)c2ccccc2)cc1.O=C(O)/C=C\C(=O)O.O=C(O)/C=C\C(=O)O (configuration not stated) | 0.16 mmol/kg | 2.3 mmol/kg | 14 | 
9 | O=C(O)/C=C\C(=O)O.O=C(O)/C=C\C(=O)O.O=C(O)CCN1CCN(CCOC(c2ccccc2)c2ccc(F)cc2)CC1 (configuration not stated) | 0.04 mmol/kg | 1.3 mmol/kg | 37 | Kb [5]: 0.224 µM; selectivity ratio [6]: 1.7; Kb [7]: 7.24 µM; ED50 [9]: > 60 µmol/kg; Activity [10]: 0; ED50 [8]: > 650 µmol/kg
10 | CCOC(=O)CCN1CCN(CCOC(c2ccc(F)cc2)c2ccc(F)cc2)CC1.Cl | 0.06 mmol/kg | 1.2 mmol/kg | 20 | Kb [5]: 0.00724 µM; selectivity ratio [6]: 0.4; Kb [7]: 0.309 µM; Activity [10]: 0; ED50 [8]: ~200 µmol/kg
11 | O=C(CN1CCN(CCOC(c2ccccc2)c2ccccc2)CC1)N1CCN(Cc2ccc3c(c2)OCO3)CC1.O=C(O)/C=C\C(=O)O.O=C(O)/C=C\C(=O)O |  | 0.7 mmol/kg | 23 | 
12 | CCOC(=O)CCN1CCN(CCCOC(c2ccccc2)c2ccccc2)CC1.Cl | 0.1 mmol/kg | 1.8 mmol/kg | 18 | 
13 | CCOC(=O)CCN1CCN(CCOC(c2ccccc2)c2ccccc2Cl)CC1.Cl (configuration not stated) | 0.5 mmol/kg | 3.2 mmol/kg |  | pA2 [5]: 7.25
14 | O=C(O)/C=C\C(=O)O.O=C(O)/C=C\C(=O)O.O=C(O)CN1CCN(CCOC(c2ccccc2)c2ccc(F)cc2)CC1 (configuration not stated) | 0.1 mmol/kg | 2.8 mmol/kg | 28 | 
15 | O=C(O)/C=C\C(=O)O.O=C(O)/C=C\C(=O)O.O=C(O)CCN1CCN(CCOC(c2ccccc2)c2ccc(Cl)cc2)CC1 (configuration not stated) | 0.05 mmol/kg | 1.6 mmol/kg | 32 | 
16 | CCOC(=O)CCN1CCN(CCOC(c2ccccc2)c2ccc([N+](=O)[O-])cc2)CC1.Cl (configuration not stated) | 0.5 mmol/kg |  |  | LD50 [11]: 3 M/kg
17 | O=C(O)/C=C\C(=O)O.O=C(O)/C=C\C(=O)O.O=C(O)CCN1CCN(CCOC(c2ccc(F)cc2)c2ccc(F)cc2)CC1 | 0.05 mmol/kg | 1.1 mmol/kg | 23 | 
18 | CC(N)Cc1ccccc1.O=S(=O)(O)O (racemic) [AMPHETAMINE SULFATE] |  |  |  | Kb [5]: 13.5 µM; selectivity ratio [6]: 5.3; Kb [7]: > 1000 µM; Increase [12]: 50%; ED50 [13]: 13 µmol/kg; Increase [14]: 30%; ED50 [8]: 20 µmol/kg
19 | O=C(CN1CCN(CCOC(c2ccccc2)c2ccccc2)CC1)N1CCOCC1.O=C(O)/C=C\C(=O)O.O=C(O)/C=C\C(=O)O.O=C(O)/C=C\C(=O)O | 0.15 mmol/kg | 1.2 mmol/kg | 8 | 
20 | O=C(O)CCN1CCN(CCOCc2ccccc2)CC1 | 0.5 mmol/kg | > 5.5 mmol/kg |  | 
21 | Cl.N#CCCN1CCN(CCOC(c2ccccc2)c2ccccc2)CC1 | 0.1 mmol/kg | 0.7 mmol/kg | 7 | 
22 | COc1ccc(CN(CCN(C)C)c2ccccn2)cc1 [PYRILAMINE MALEATE] |  |  |  | Kb [5]: 0.000417 µM; Kb [7]: 3.98 µM
23 | CCCC(OCCN1CCN(CCC(=O)O)CC1)c1ccccc1.O=C(O)/C=C\C(=O)O.O=C(O)/C=C\C(=O)O (configuration not stated) | 0.1 mmol/kg | > 2.8 mmol/kg | > 28 | Kb [5]: 3.55 µM; Kb [7]: 1.95 µM
24 | O=C(O)/C=C\C(=O)O.O=C(O)/C=C\C(=O)O.O=C(O)CCCCN1CCN(CCOC(c2ccccc2)c2ccc(F)cc2)CC1 (configuration not stated) | 0.05 mmol/kg | 2.2 mmol/kg | 40 | 
25 | O=C([O-])CN1CCN(CCOC(c2ccccc2)c2ccccc2)CC1.[Na+] | 0.5 mmol/kg | 4.3 mmol/kg |  | 
26 | Cl.NC(=O)CCN1CCN(CCOC(c2ccccc2)c2ccccc2)CC1 | 0.17 mmol/kg | 2.1 mmol/kg | 12 | 
